Data reported in ChEMBL document CHEMBL1135638, “Synthesis, molecular modeling studies, and pharmacological activity of selective A(1) receptor antagonists” (J Med Chem, 2002).

How the values were obtained:
Adenosine receptor A1 [1] = molecular target: T1, Adenosine receptor A1 (Rattus norvegicus, UniProt P25099); experiment: Binding affinity against rat Adenosine A1 receptor
T1 sequence (P25099 whole entry): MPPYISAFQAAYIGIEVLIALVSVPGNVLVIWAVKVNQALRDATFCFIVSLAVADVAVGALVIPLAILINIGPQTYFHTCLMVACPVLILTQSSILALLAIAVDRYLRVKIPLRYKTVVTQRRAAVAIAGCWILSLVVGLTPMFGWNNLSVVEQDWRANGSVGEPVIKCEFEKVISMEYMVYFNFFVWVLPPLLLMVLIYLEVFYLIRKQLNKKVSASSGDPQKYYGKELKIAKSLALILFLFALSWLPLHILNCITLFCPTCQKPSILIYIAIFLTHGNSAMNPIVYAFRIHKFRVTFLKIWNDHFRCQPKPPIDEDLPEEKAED

Adenosine receptor A1 [2] = molecular target: T2, Adenosine receptor A1 (Bos taurus, UniProt P28190); experiment: Displacement of [3H]DPCPX from Adenosine A1 receptor of bovine cortical membranes without GTP
T2 sequence (P28190 whole entry): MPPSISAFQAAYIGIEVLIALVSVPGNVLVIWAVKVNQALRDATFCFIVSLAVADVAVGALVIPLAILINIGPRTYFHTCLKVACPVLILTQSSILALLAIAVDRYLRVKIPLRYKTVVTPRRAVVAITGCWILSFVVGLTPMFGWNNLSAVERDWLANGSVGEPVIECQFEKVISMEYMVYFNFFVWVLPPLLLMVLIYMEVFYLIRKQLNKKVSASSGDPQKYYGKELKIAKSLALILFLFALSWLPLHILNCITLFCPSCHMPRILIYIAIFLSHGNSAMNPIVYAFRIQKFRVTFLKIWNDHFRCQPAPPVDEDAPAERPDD
How it was run: (§1)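 [3H]DPCPX displacement from bovine cortical membranes, method of Pirovano et al., run with and without 1 mM GTP. Values from three separate experiments, mean ± SEM.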

Adenosine receptor A1 [3] = molecular target: T2, Adenosine receptor A1; experiment: Displacement of [3H]DPCPX from Adenosine A1 receptor of bovine cortical membranes with 1 mM GTP; how it was run: as §1
[4] = Compound was evaluated for the inhibition of Adenylate cyclase activity; type: functional
[5] = system: Adenosine receptor A2a (Bos taurus); experiment: Percent inhibition of specific [3H]-CGS-21,680 binding to adenosine A2A receptors in bovine striatal membranes at 10 uM concentration
Adenosine receptor A1 [6] = molecular target: T2, Adenosine receptor A1; experiment: Binding affinity to Adenosine A1 receptor in bovine cortical membranes by [3H]N6-cyclohexyl adenosine displacement.; type: cell membranes
[7] = molecular target: T3, Adenosine receptor A1 (Bos taurus) (UniProt P28190); experiment: Percent inhibition of specific [3H]CHA binding on Adenosine A1 receptor in bovine cortical membranes at 10 uM concentration; type: cell membranes
T3 sequence (whole entry): T2 sequence (P28190 whole entry)

Adenosine receptor A1 [8] = molecular target: T2, Adenosine receptor A1; experiment: Binding affinity at bovine Adenosine A1 receptor.

CCOC(=O)c1cnc2c(cnn2CC(Cl)c2ccccc2)c1NCCc1ccccc1 (stereo not given)
Ki (Adenosine receptor A1 [1]): 73 nM
Ki (Adenosine receptor A1 [2]): 69.7 nM
Ki (Adenosine receptor A1 [3]): 56 nM
IC50 [4]: 52.2 nM

CCOC(=O)c1cnc2c(cnn2CC(Cl)c2ccccc2)c1NCc1ccccc1 (stereo not given)
inhibition [5]: 0%

CCOC(=O)c1cnc2c(cnn2CC(Cl)COc2ccccc2)c1NC1CC1 (stereo not given)
inhibition [5]: 34%
Ki (Adenosine receptor A1 [6]): 1050 nM

CCOC(=O)c1cnc2c(cnn2/C=C/c2ccccc2)c1NCCc1ccccc1
inhibition [5]: 2%
inhibition [7]: 58%

O=C(/C=C/C1=CC=CN2N=C(c3ccccc3)CC12)N1CCCC[C@H]1CCO (stereo not given in full)
Ki (Adenosine receptor A1 [8]): 0.49 nM

Nc1nc2ccc(Cl)cc2n2nc(-c3ccccc3F)nc12
Ki (Adenosine receptor A1 [8]): 13 nM

CCOCCNc1c(C(=O)OCC)cnc2c1cnn2/C=C/c1ccccc1
inhibition [5]: 0%
inhibition [7]: 51%

CCOC(=O)c1cnc2c(cnn2CC(Cl)COc2ccccc2)c1N1CCOCC1 (stereo not given)
inhibition [5]: 0%
inhibition [7]: 40%

FC(F)(F)c1nnc2c(NC3CCCC3)nc3ccccc3n12
Ki (Adenosine receptor A1 [8]): 7.3 nM

CCOC(=O)c1cnc2c(cnn2/C=C/c2ccccc2)c1N1CCOCC1
inhibition [5]: 0%
inhibition [7]: 40%

CCCCNc1c(C(=O)OCC)cnc2c1cnn2/C=C/c1ccccc1
inhibition [5]: 0%
inhibition [7]: 60%

Cc1cnc2c(NC3CCCC3)nc3ccccc3n12
Ki (Adenosine receptor A1 [8]): 7.9 nM

CCOC(=O)c1cnc2c(cnn2CC(Cl)c2ccccc2)c1N1CCOCC1 (stereo not given)
inhibition [5]: 0%

Cc1nn(C)c2c(=O)[nH]c(-c3ccc(Cl)cc3N)nc12
Ki (Adenosine receptor A1 [8]): 176 nM

CCCn1c(=O)c2[nH]c(C3CCC(=O)C3)nc2n(CCC)c1=O (stereo not given)
Ki (Adenosine receptor A1 [8]): 15 nM

CCCCNc1c(C(=O)OCC)cnc2c1cnn2CC(Cl)COc1ccccc1 (stereo not given)
inhibition [5]: 23%
Ki (Adenosine receptor A1 [6]): 1220 nM

C[C@H](c1ccccc1)n1c2ccccc2c2c(N)nc(-c3ccccc3)nc21
Ki (Adenosine receptor A1 [8]): 2.6 nM

CCCNc1c(C(=O)OCC)cnc2c1cnn2/C=C/c1ccccc1
inhibition [5]: 0%
inhibition [7]: 40%

CCOC(=O)c1cnc2c(cnn2CC(Cl)COc2ccccc2)c1N1CCCC1 (stereo not given)
inhibition [5]: 15%
inhibition [7]: 33%

CCCSc1nc(SC(CC)C(N)=O)nc2c1ncn2-c1ccccc1 (stereo not given)
Ki (Adenosine receptor A1 [8]): 29.5 nM

CN1C=NC2C(NC3CCCC3)=NC=NC21 (stereo not given)
Ki (Adenosine receptor A1 [8]): 540 nM

CCOC(=O)c1cnc2c(cnn2CC(Cl)COc2ccccc2)c1NCc1ccccc1 (stereo not given)
inhibition [5]: 12%
inhibition [7]: 36%

COc1ccc(-c2nc(N)c3c(C)c(C)n(C(C)c4ccccc4)c3n2)cc1 (stereo not given)
Ki (Adenosine receptor A1 [8]): 101 nM

CCOC(=O)c1cnc2c(cnn2CC(Cl)c2ccccc2)c1NC1CCCCC1 (stereo not given)
inhibition [5]: 0%
Ki (Adenosine receptor A1 [6]): 1490 nM

Nc1nc(-c2ccncc2)nc2c1c1c(n2-c2ccccc2)CCCC1
Ki (Adenosine receptor A1 [8]): 600 nM

CCOC(=O)c1cnc2c(cnn2/C=C/c2ccccc2)c1N1CCCC1
inhibition [5]: 0%
inhibition [7]: 39%

CCOC(=O)c1cnc2c(cnn2/C=C/c2ccccc2)c1NC1CC1
inhibition [5]: 0%
inhibition [7]: 67%

CCOC(=O)c1cnc2c(cnn2CC(Cl)c2ccccc2)c1N1CCCCC1 (stereo not given)
inhibition [5]: 23%
inhibition [7]: 41%

c1ccc(-c2nc3c(NC4CCCC4)[nH]c4ccccc4c-3n2)cc1
Ki (Adenosine receptor A1 [8]): 10 nM

CCOC(=O)c1cnc2c(cnn2/C=C/c2ccccc2)c1NCc1ccccc1
inhibition [5]: 2%
inhibition [7]: 39%

CCOC(=O)c1cnc2c(cnn2/C=C/c2ccccc2)c1NC1CCCCC1
inhibition [5]: 0%
inhibition [7]: 21%

CCOCCNc1c(C(=O)OCC)cnc2c1cnn2CC(Cl)COc1ccccc1 (stereo not given)
Ki (Adenosine receptor A1 [6]): 2690 nM

CCOC(=O)c1cnc2c(cnn2CC(Cl)COc2ccccc2)c1NCCc1ccccc1 (stereo not given)
inhibition [5]: 5%
Ki (Adenosine receptor A1 [6]): 456 nM

O=C(O)CCCn1nc(-c2c(-c3ccccc3)nn3ccccc23)ccc1=O
Ki (Adenosine receptor A1 [8]): 6.6 nM

CCOC(=O)c1cnc2c(cnn2CC(Cl)COc2ccccc2)c1NC1CCCCC1 (stereo not given)
inhibition [5]: 1%
Ki (Adenosine receptor A1 [6]): 3710 nM

CCOC(=O)c1cnc2c(cnn2CC(Cl)c2ccccc2)c1N1CCCC1 (stereo not given)
Ki (Adenosine receptor A1 [1]): 140 nM
Ki (Adenosine receptor A1 [2]): 103 nM
Ki (Adenosine receptor A1 [3]): 90 nM
IC50 [4]: 154 nM
